Source: PubChem
Autophagy mod = autophagy modulation, high-content screen; 0.98% of 190,000 active; calls only at 10 µM (by protocol); AID 463193; MEF GFP-LC3 puncta imaging; test concentration mostly 10 µM;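 active means percentage of spot-positive cells more than 3 SD above its plate mean, without a fluorescence outlier flag or 80% toxicity; inconclusive means no clear call, values can overlap the other calls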
INS promoter inh = TRM-6 insulin promoter activity inhibition | TRM-6 cells (human fetal islet line), insulin promoter-eGFP reporter, imaging; reporter expression induced with tamoxifen | inhibition, % at 2 µM | 0.9% of 130,000 active;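 active means inhibition above the mean plus 3 SD, with well images judged a real hit on visual review, cut at about 60% in these data, passing the limit was not always enough; inconclusive means inhibition over the cutoff but images rejected on review; inactive means inhibition not above the cutoff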
Insulin prom up = MIN6 insulin promoter up-regulation; AID 1625; z-score at 5 µM; 0.3% of 190,000 active; MIN6 insulin promoter-GFP reporter, high-content imaging; stronger effect = higher value;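 active means z-score above 3 at 5 µM with at least 500 cells counted in the well; inconclusive means wells under 500 cells, flagged as cytotoxic or low count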
Dynein transport = blocks dynein driven cargo transport along microtubules. 3617.4 mouse cells, GR-EGFP nuclear translocation imaging; test concentration mostly 20 µM; stimulated with dexamethasone, 1 µM; stronger effect = lower value. z-score, hits read low. 0.47% of 220,000 active. AID 1381;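 active means plate z-score of nuclear minus cytoplasmic receptor signal below a set negative limit, without overly bright fluorescence or cell loss, cut at about -3.5 in these data, passing the limit was not always enough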;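 further: z-score of nuclear minus cytoplasmic ring GR-EGFP intensity difference per well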
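Also added: dexamethasone, 1.0 µM final. Medium: tet-free, stripped-serum medium. Detection: fixed, Hoechst-stained cells imaged at 10x for EGFP. Read-out: nuclear-to-cytoplasmic GR-EGFP distribution per well. Times: induction 48 h, compound 1 h, agonist 30 min.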
Large screens that a line does not name were inactive. This is a sample that favours compounds with a hit; in the whole collection about 2% have one here.

CCCCNC(=S)N/N=C1\C(=O)c2cccc3cccc1c23	none
CC(=O)Nc1ccc(S(=O)(=O)N2CCN(CC(=O)N3CCOCC3)CC2)cc1	none (no result: Autophagy mod, INS promoter inh)
CCCN(CCC)c1nc(C)cc(C(C#N)c2nc3ccccc3o2)n1 (stereo not drawn)	Autophagy mod active (no result: INS promoter inh)
Cc1ccc2cc3c(N)c(C(=O)Nc4c(C)[nH]c(=O)[nH]c4=O)sc3nc2c1	Autophagy mod active (no result: INS promoter inh, Insulin prom up)
CC(c1nc2ccccc2o1)N1C(=O)c2ccccc2C1=O (stereo not drawn)	none (no result: Insulin prom up)
CCOc1ccccc1C(=O)N1CCN(c2cccc(Cl)c2)CC1	Autophagy mod active
Cc1cc(C)n(-c2ccc(C(=O)OCC(=O)N(CC(C)C)C3CCS(=O)(=O)C3)cc2)n1 (stereo not drawn)	Insulin prom up 3.3
C=CCOc1ccccc1CNCCNC(=O)c1nonc1N	Autophagy mod active (no result: INS promoter inh)
CC1(C)CC(NC(=O)C23CCC(C)(C2Br)C3(C)C)CC(C)(C)N1 (stereo not drawn)	none (no result: Autophagy mod, INS promoter inh, Insulin prom up)
Cn1c(=O)c2[nH]c(-c3ccccc3Cl)c(O)c2n(C)c1=O	INS promoter inh 64.3
O=C(CSc1nnc(-c2ccco2)n1-c1ccccc1)NCc1ccco1	INS promoter inh 81
Clc1ccc(-n2nnnc2Sc2ncnc3sccc23)cc1	Autophagy mod active (no result: Insulin prom up)
Cc1ccc2c(Cl)c(C)c(N3CCCC3)nc2n1	INS promoter inh 77
c1ccc(-c2ccccc2-c2nc(-c3ccncc3)no2)cc1	INS promoter inh 78.7
Cc1cc(NC(=O)c2ccccc2-c2ccccc2C(=O)O)no1	INS promoter inh 64
COc1ccc(C2C(C(=O)N3CCOCC3)CCC(=O)N2c2ccc(OC)cc2)cc1 (stereo not drawn)	Insulin prom up 3.7 (no result: INS promoter inh)
CC(=O)Nc1ccc(-n2c(C)nc(=O)c(-c3ccccc3)c2C)cc1	none
Cc1ccccc1Nc1nc(CSc2nnnn2-c2ccccc2)cs1	INS promoter inh 69
Cc1ccc(-c2oc3ccccc3c(=O)c2O)cc1	Autophagy mod active (no result: INS promoter inh)
C=CCSc1nnc(NC(=O)c2cccc(S(=O)(=O)N3CCOCC3)c2)s1	Insulin prom up 3.2
CC(C)CNC(=O)CSc1nnc(-c2cccc(S(=O)(=O)N3CCCCC3)c2)o1	Insulin prom up 4.75
O=S(=O)(NCc1csc(-c2cccs2)n1)c1cccc(C(F)(F)F)c1	none (no result: Autophagy mod, INS promoter inh)
NC(=O)c1sc(-c2ccsc2)cc1NS(=O)(=O)c1ccc(C(F)(F)F)cc1	none (no result: Autophagy mod, INS promoter inh)
CCCC1Cc2nc(Cl)c(C#N)cc2CO1 (stereo not drawn)	none (no result: Autophagy mod, INS promoter inh)
Fc1ccccc1SCc1nnc(-c2ccccc2Br)o1	none (no result: INS promoter inh)
CC(C)(C)NC(=O)c1cccc(NC(=O)c2ccc(NC(=O)c3ccco3)cc2)c1	INS promoter inh 100
OCCN1CCN(c2ncnc3sc(-c4ccccc4)cc23)CC1	none
CCOc1ccc(N(CCCCO)C(=S)NC(=O)c2ccc(C)c(Br)c2)cc1	none (no result: INS promoter inh)
Clc1ccc2c(c1)C(N1CCNCC1)Cc1ccccc1S2 (stereo not drawn)	Autophagy mod active (no result: Insulin prom up)
Cc1ccc(S(=O)(=O)c2cc3ccccc3oc2=Nc2ccc3c(c2)OCCO3)cc1	none
Fc1ccccc1Cc1noc(CN(Cc2ccccn2)CC2CCCO2)n1 (stereo not drawn)	none (no result: INS promoter inh)
CCOc1cc(C2c3c(oc4cc(C)c(Cl)cc4c3=O)C(=O)N2Cc2ccco2)ccc1O (stereo not drawn)	Autophagy mod active
CCN(CC)c1ccc(/C=N/NC(=S)NCc2ccco2)cc1	INS promoter inh 100.0
CN(Cc1ccccc1)C(=O)COC(=O)CCNC(=O)c1ccccc1Cl	none (no result: INS promoter inh)
CN(C)C(=O)C12CCC(C)(c3nc4ccccc4nc31)C2(C)C (stereo not drawn)	Insulin prom up 3.42
Cc1cccc(OCC(O)Cn2c(=N)n(CCN3CCCCC3)c3ccccc32)c1 (stereo not drawn)	Autophagy mod active
CCOC(=O)c1cnc2c(C)cccc2c1NCc1ccco1	INS promoter inh 67.9
CCCCC(=O)N(Cc1ccc(F)cc1)C1CCS(=O)(=O)C1 (stereo not drawn)	none (no result: Autophagy mod, INS promoter inh, Insulin prom up)
CCC(C(=O)NCc1ccncc1)c1ccccc1 (stereo not drawn)	none
Clc1ccc2c(N/N=C/c3cccc(Br)c3)ccnc2c1	INS promoter inh 73
N=C1C(c2nc3ccccc3c(=O)[nH]2)=C(O)CN1c1ccccc1	none
Cc1csc2ncnc(N3CCN(C(=S)Nc4ccc(F)cc4F)CC3)c12	none (no result: Autophagy mod, INS promoter inh)
S=C(CN1CCCC1=S)NCCc1ccccc1	none (no result: Autophagy mod, INS promoter inh)
COc1ccc(C2C=C(c3ccccc3)Nc3nc(CCCO)nn32)cc1 (stereo not drawn)	none
CC(C(=O)Nc1ccccc1)N(C)CCOc1ccc(Br)cc1 (stereo not drawn)	none (no result: INS promoter inh)
Cc1ccc(-c2nc(NCc3ccc(F)cc3)n(S(C)(=O)=O)n2)cc1	none (no result: INS promoter inh)
CC1=Nc2ccccc2/C1=C\c1nc(-c2ccccc2)oc1O	none (no result: INS promoter inh)
Cc1ccc(/C=C/C(=O)c2cc(Br)ccc2OC(=O)c2ccco2)cc1	none
Cc1cc(C)c2nc3nc(C)c(C)cc3c(N)c2c1	none (no result: INS promoter inh)
CCN(C#N)c1nc(NC(C)C)nc(NC(C)C)n1	none
COc1cc(C(=O)N/N=C(\C)c2ccc3c(c2)OCO3)cc(OC)c1OC	Autophagy mod active (no result: INS promoter inh)
CCCc1cc(C(F)(F)F)c(C#N)c(=O)[nH]1	INS promoter inh 68
O=C(Nc1ccccc1C(=O)Nc1nnc(C(F)(F)F)s1)c1ccccc1Cl	none (no result: Autophagy mod, INS promoter inh)
N=c1c2c(n(Cc3ccc(Br)cc3)c3c1CCC3)CCCC2	Insulin prom up inconclusive
CCOC(=O)c1c(NC(=O)COC(=O)C2CC2C)sc(C)c1C (stereo not drawn)	none (no result: INS promoter inh)
COc1ccc(Nc2nc3cc(C)ccc3cc2C#N)c(OC)c1	Autophagy mod active
Cc1ccc(NC(=O)CN(c2ccc(Cl)cc2)S(=O)(=O)c2cc([N+](=O)[O-])ccc2Cl)c(C)c1	none
COC(=O)C1=C(NC(=O)c2ccccc2C)CCS1	Autophagy mod active (no result: INS promoter inh)
CCOc1cc(/C=N\NC(=O)Cc2ccccc2)ccc1OCC(=O)Nc1ccc(C)c(C)c1	none
COC(=O)c1ccc([C@@H]2C[C@H]3CN(Cc4cccnc4)C(=O)[C@]34CCCN24)cc1	none
CC(=O)Nc1ccc(NC(=O)C2CCCN2/C=C/C(=O)C(F)(F)F)cc1 (stereo not drawn)	none
Cc1ccc2nc(NC(=O)CN(C)S(=O)(=O)c3ccc(Br)s3)sc2c1	INS promoter inh 66 (no result: Insulin prom up)
COc1ccc(Br)cc1/C=C/C(=O)c1ccc(NC(C)=O)cc1	Dynein transport -3.51 (no result: INS promoter inh)
Cc1noc(/C=C/c2ccc(-c3ccccc3Cl)o2)c1[N+](=O)[O-]	Autophagy mod active (no result: INS promoter inh, Insulin prom up)
CCc1ccc2c(c1)c(N=NC1=NC(=O)CS1)c(O)n2C	INS promoter inh 79
CCN1CCN(c2c(/C=C3\SC(=S)N(Cc4ccco4)C3=O)c(C)c(C#N)c(=O)n2C)CC1	none (no result: Autophagy mod, INS promoter inh, Insulin prom up)
COc1ccc(NC(=O)c2ccc(CNS(=O)(=O)c3cccc(OC)c3)cc2)cc1	none
COc1ccc(C2C(C(=O)O)CCC(=O)N2c2ccc(C)cc2)cc1OC (stereo not drawn)	none (no result: Autophagy mod, INS promoter inh)
CCOc1ccc(N2C(=O)CC(NCc3ccc(F)cc3)C2=O)cc1 (stereo not drawn)	Autophagy mod active
O=C(Nc1nnc(-c2ccccc2)o1)Nc1ccc(F)cc1F	none
CC1CCc2cc(F)ccc2N1C(=O)c1ccc2c(c1)OCO2 (stereo not drawn)	Autophagy mod active
